Results reported in ChEMBL document CHEMBL2311383, “Discovery of piperazin-1-ylpyridazine-based potent and selective stearoyl-CoA desaturase-1 inhibitors for the treatment of obesity and metabolic syndrome” (J Med Chem, 2013).
The source made the active and inactive calls. No cut-off for these calls is given here.

What was measured:
[1] = biological target: Acyl-CoA 6-desaturase (Rattus norvegicus) (UniProt Q9Z122); experiment: Inhibition of delta6 desaturase in Sprague-Dawley rat liver microsome using cis,cis-9,12-octadecadienoic acid substrate at 10 uM
[2] = Metabolic stability in rat liver microsome after 30 mins by LC/MS/MS analysis; format: ADME; conditions: liver microsomes, read-out: Stability
Procedure, shortened: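 Compound incubated 30 min with rat liver microsomes; percent parent remaining by LC/MS/MS.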

[3] = Apparent permeability from apical to basolateral side in human Caco2 cells; format: ADME, cell-based; conditions: Caco-2
Procedure, shortened: (§1)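 Caco-2 monolayers; apparent permeability a-to-b and b-to-a reported in 10⁻⁶ cm/s.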

[4] = biological target: Acyl-CoA (8-3)-desaturase (Rattus norvegicus) (UniProt Q920R3); experiment: Inhibition of delta5 desaturase in Sprague-Dawley rat liver microsome at 10 uM; format: microsomes
[5] = Apparent permeability from basolateral to apical side in human Caco2 cells; format: ADME, cell-based; conditions: Caco-2
Procedure, shortened: as §1

Acyl-CoA desaturase 1 = biological target: T1, Acyl-CoA desaturase 1 (Mus musculus, UniProt P13516); experiment: Inhibition of SCD1 in ICR mouse liver microsome using [9,10 3H]- stearoyl-Coenzyme A substrate assessed as decreased production of tritiated water after 20 min by scintillation counting analysis
T1 sequence (P13516 whole entry): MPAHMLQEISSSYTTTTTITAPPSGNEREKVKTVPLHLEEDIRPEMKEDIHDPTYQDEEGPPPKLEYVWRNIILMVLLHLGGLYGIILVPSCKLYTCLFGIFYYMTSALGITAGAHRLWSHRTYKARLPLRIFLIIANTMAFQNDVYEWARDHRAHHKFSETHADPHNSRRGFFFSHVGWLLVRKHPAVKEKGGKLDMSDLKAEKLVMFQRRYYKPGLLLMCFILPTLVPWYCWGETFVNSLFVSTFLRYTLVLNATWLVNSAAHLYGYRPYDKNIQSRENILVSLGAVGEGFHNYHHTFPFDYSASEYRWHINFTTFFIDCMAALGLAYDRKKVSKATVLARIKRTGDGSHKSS

Rattus norvegicus = experiment: In vivo inhibition of SCD1 in Lewis rat liver microsome at 15 mg/kg, ip administered qd for 2 days; format: functional; conditions: 48 h, route intraperitoneal
Procedure, shortened: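 Lewis rats fed high-carbohydrate diet for one week, fasted 4 h, then dosed orally (0.1–1 mg/kg in 0.2% Tween 20/1% CMC; n = 4), killed 4 h later; ip arm 15 mg/kg once daily for two days. Liver microsomes prepared, SCD1 activity measured by tritiated water release from [9,10-3H]stearoyl-CoA. Mean ± SD of at least four rats.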

Acyl-CoA (8-3)-desaturase (Rattus norvegicus), sequence (Q920R3 whole entry, looked up): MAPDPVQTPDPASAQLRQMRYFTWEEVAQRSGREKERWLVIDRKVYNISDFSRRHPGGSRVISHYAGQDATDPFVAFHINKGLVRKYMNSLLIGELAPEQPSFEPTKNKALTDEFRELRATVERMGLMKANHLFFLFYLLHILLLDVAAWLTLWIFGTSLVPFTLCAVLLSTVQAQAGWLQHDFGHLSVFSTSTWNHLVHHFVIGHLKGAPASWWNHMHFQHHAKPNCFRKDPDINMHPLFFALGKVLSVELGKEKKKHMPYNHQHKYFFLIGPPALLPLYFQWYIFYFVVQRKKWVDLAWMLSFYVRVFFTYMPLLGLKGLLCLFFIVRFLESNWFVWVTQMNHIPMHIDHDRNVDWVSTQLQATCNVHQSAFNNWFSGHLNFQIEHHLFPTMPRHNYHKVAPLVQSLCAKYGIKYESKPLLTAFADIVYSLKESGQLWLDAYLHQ
Acyl-CoA 6-desaturase (Rattus norvegicus), sequence (Q9Z122 whole entry, looked up): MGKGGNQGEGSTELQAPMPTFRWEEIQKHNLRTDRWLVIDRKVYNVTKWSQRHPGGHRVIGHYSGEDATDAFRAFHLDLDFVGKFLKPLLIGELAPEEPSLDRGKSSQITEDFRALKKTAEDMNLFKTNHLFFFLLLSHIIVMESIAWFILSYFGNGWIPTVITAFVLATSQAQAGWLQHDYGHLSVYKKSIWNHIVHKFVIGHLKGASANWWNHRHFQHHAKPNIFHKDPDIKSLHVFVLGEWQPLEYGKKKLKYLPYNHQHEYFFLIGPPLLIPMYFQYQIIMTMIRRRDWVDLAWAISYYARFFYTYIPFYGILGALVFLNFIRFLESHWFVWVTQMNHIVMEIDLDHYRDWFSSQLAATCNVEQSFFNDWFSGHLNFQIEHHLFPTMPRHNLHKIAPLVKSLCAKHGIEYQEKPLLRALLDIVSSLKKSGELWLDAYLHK

Row | SMILES | inhibition [1] | remaining at 0.5 h [2] | Papp A→B [3] | inhibition [4] | Papp B→A [5] | IC50 (Acyl-CoA desaturase 1) | inhibition in vivo at 15 mg/kg (Rattus norvegicus)
1 | O=C(NCCCCC1CC1)c1ccc(N2CCN(C(=O)c3ccccc3C(F)(F)F)CC2)nn1 | inactive | 42% | 13 ×10⁻⁶ cm/s | inactive | 17 ×10⁻⁶ cm/s | – | –
2 | O=C(NCCC1CC1)c1ccc(N2CCN(C(=O)/C=C\C(F)(F)F)CC2)nn1 | – | – | – | – | – | > 10000 nM | –
3 | CN(C)c1ccccc1C(=O)N1CCN(c2ccc(C(=O)NCCC3CC3)nn2)CC1 | – | – | – | – | – | 920 nM | –
4 | CC(C)CCNC(=O)c1cnc(N2CCN(C(=O)c3ccccc3C(F)(F)F)CC2)cn1 | – | – | – | – | – | > 10000 nM | –
5 | CC(CNC(=O)c1ccc(N2CCN(C(=O)c3ccccc3C(F)(F)F)CC2)nn1)c1ccccc1 (stereo not given) | inactive | – | – | inactive | – | 150 nM | –
6 | CCCCCCNC(=O)c1ncc(N2CCN(C(=O)c3ccccc3C(F)(F)F)CC2)cn1 | – | – | – | – | – | 1200 nM | –
7 | CCCCCNC(=O)c1ccc(N2CCN(C(=O)c3ccccc3C(F)(F)F)CC2)nn1 | inactive | 49% | 22 ×10⁻⁶ cm/s | inactive | 22 ×10⁻⁶ cm/s | 25 nM | –
8 | O=C(NCCCc1ccccc1)c1ccc(N2CCN(C(=O)c3ccccc3C(F)(F)F)CC2)nn1 | inactive | – | – | inactive | – | 69 nM | –
9 | CC(C)CCNC(=O)c1ccc(N2CCN(C(=O)c3ccccc3C(F)(F)F)CC2)nc1 | – | – | – | – | – | 78 nM | –
10 | COc1ccc(Br)c(C(=O)N2CCN(c3ccc(C(=O)NCCCc4ccccc4)cn3)CC2)c1 | – | – | – | – | – | 5100 nM | –
11 | O=C(NC[C@@H](O)c1ccccc1)c1ccc(N2CCN(C(=O)c3ccccc3C(F)(F)F)CC2)nn1 | inactive | 82% | 23 ×10⁻⁶ cm/s | inactive | 29 ×10⁻⁶ cm/s | – | > 60%
12 | O=C(NCCC1CC1)c1ccc(N2CCN(C(=O)C3CC3C(F)(F)F)CC2)nn1 (stereo not given) | – | – | – | – | – | > 1000 nM | –
13 | CCCCCCCNC(=O)c1ccc(N2CCN(C(=O)c3ccccc3C(F)(F)F)CC2)nn1 | inactive | – | – | inactive | – | 18 nM | –
14 | Cc1cnc(CNC(=O)c2ccc(N3CCN(C(=O)c4ccccc4C(F)(F)F)CC3)nn2)cn1 | inactive | – | – | inactive | – | 33 nM | –
15 | CC(C)CCNC(=O)c1cnc(N2CCN(C(=O)c3ccccc3C(F)(F)F)CC2)nc1 | – | – | – | – | – | > 10000 nM | –
16 | O=C(NCCC1CC1)c1ccc(N2CCN(C(=O)c3cc(F)ccc3F)CC2)nn1 | – | – | – | – | – | 3110 nM | –
17 | O=C(NCCCC1CC1)c1ccc(N2CCN(C(=O)c3ccccc3C(F)(F)F)CC2)nn1 | inactive | 63% | 32 ×10⁻⁶ cm/s | inactive | 30 ×10⁻⁶ cm/s | 34 nM | > 60%
18 | O=C(NCc1ccccn1)c1ccc(N2CCN(C(=O)c3ccccc3C(F)(F)F)CC2)nn1 | – | – | – | – | – | 352 nM | –
19 | CC(C)CCNC(=O)c1ccc(N2CCN(C(=O)c3ccccc3C(F)(F)F)CC2)cn1 | – | – | – | – | – | 220 nM | –
20 | CCCCCCNC(=O)c1ccc(N2CCN(C(=O)c3ccccc3C(F)(F)F)CC2)nn1 | inactive | 14% | 20 ×10⁻⁶ cm/s | inactive | 18 ×10⁻⁶ cm/s | 21 nM | –
21 | O=C(NCc1cocn1)c1ccc(N2CCN(C(=O)c3ccccc3C(F)(F)F)CC2)nn1 | – | – | – | – | – | 272 nM | –

Row | SMILES | inhibition [1] | remaining at 0.5 h [2] | Papp A→B [3] | inhibition [4] | Papp B→A [5] | IC50 (Acyl-CoA desaturase 1) | inhibition in vivo at 15 mg/kg (Rattus norvegicus)
22 | CN(C)c1ccc(Cl)c(C(=O)N2CCN(c3ccc(C(=O)NCCC4CC4)nn3)CC2)c1 | – | – | – | – | – | > 10000 nM | –
23 | O=C(NCCC1CC1)c1ccc(N2CCN(C(=O)c3ccccc3F)CC2)nn1 | – | – | – | – | – | > 1000 nM | –
24 | O=C(NCc1ccn[nH]1)c1ccc(N2CCN(C(=O)c3ccccc3C(F)(F)F)CC2)nn1 | – | – | – | – | – | > 1000 nM | –
25 | COc1ccc(F)cc1C(=O)N1CCN(c2ccc(C(=O)NCCC3CC3)nn2)CC1 | – | – | – | – | – | 710 nM | –
26 | O=C(NCCC1CC1)c1ccc(N2CCN(C(=O)c3ccccc3C(=O)O)CC2)nn1 | – | – | – | – | – | > 10000 nM | –
27 | O=C(NCCC1CC1)c1ccc(N2CCN(C(=O)c3cccc(F)c3C(F)(F)F)CC2)nn1 | inactive | 72% | 20 ×10⁻⁶ cm/s | inactive | 26 ×10⁻⁶ cm/s | 58 nM | –
28 | O=C(Nc1ccccc1)c1ccc(N2CCN(C(=O)c3ccccc3C(F)(F)F)CC2)nn1 | inactive | 9% | 13 ×10⁻⁶ cm/s | inactive | 10 ×10⁻⁶ cm/s | 83 nM | –
29 | O=C(Nc1ccccn1)c1ccc(N2CCN(C(=O)c3ccccc3C(F)(F)F)CC2)nn1 | – | – | – | – | – | 1400 nM | –
30 | CC1CCCCC1C(=O)N1CCN(c2ccc(C(=O)NCCC3CC3)nn2)CC1 (stereo not given) | – | – | – | – | – | 680 nM | –
31 | O=C(NCCC1CC1)c1ccc(N2CCN(C(=O)c3ccc(F)cc3C(F)(F)F)CC2)nn1 | inactive | 69% | 22 ×10⁻⁶ cm/s | inactive | 22 ×10⁻⁶ cm/s | 21 nM | > 60%
32 | O=C(NCc1ccc(C(F)(F)F)o1)c1ccc(N2CCN(C(=O)c3ccccc3C(F)(F)F)CC2)nn1 | inactive | 78% | 18 ×10⁻⁶ cm/s | inactive | 18 ×10⁻⁶ cm/s | 31 nM | –
33 | O=C(NCc1nccs1)c1ccc(N2CCN(C(=O)c3ccccc3C(F)(F)F)CC2)nn1 | inactive | 79% | 29 ×10⁻⁶ cm/s | inactive | 29 ×10⁻⁶ cm/s | 32 nM | –
34 | Cc1ccc(C)c(C(=O)N2CCN(c3ccc(C(=O)NCCC4CC4)nn3)CC2)c1 | – | – | – | – | – | 942 nM | –
35 | N#Cc1ccccc1C(=O)N1CCN(c2ccc(C(=O)NCCC3CC3)nn2)CC1 | – | – | – | – | – | > 1000 nM | –
36 | CC(C)(O)CCNC(=O)c1ccc(N2CCN(C(=O)c3ccccc3C(F)(F)F)CC2)nn1 | – | – | – | – | – | 10000 nM | –
37 | O=C(NC[C@H](O)c1ccccc1)c1ccc(N2CCN(C(=O)c3ccccc3C(F)(F)F)CC2)nn1 | inactive | 92% | 22 ×10⁻⁶ cm/s | inactive | 28 ×10⁻⁶ cm/s | – | –
38 | CCOCCNC(=O)c1ccc(N2CCN(C(=O)c3ccccc3C(F)(F)F)CC2)nn1 | – | – | – | – | – | 1250 nM | –
39 | O=C(NCc1ccccc1)c1ccc(N2CCN(C(=O)c3ccccc3C(F)(F)F)CC2)nn1 | inactive | 97% | 34 ×10⁻⁶ cm/s | inactive | 34 ×10⁻⁶ cm/s | 6 nM | –
40 | O=C(NCc1ncco1)c1ccc(N2CCN(C(=O)c3ccccc3C(F)(F)F)CC2)nn1 | – | – | – | – | – | 500 nM | –
41 | O=C(NCCc1ccccc1)c1ccc(N2CCN(C(=O)c3ccccc3C(F)(F)F)CC2)nn1 | inactive | 56% | 16 ×10⁻⁶ cm/s | inactive | 15 ×10⁻⁶ cm/s | – | –
42 | Cc1ccc(CNC(=O)c2ccc(N3CCN(C(=O)c4ccccc4C(F)(F)F)CC3)nn2)o1 | inactive | 37% | 25 ×10⁻⁶ cm/s | inactive | 23 ×10⁻⁶ cm/s | 15 nM | < 30%
